Measured values from ChEMBL document CHEMBL5107950, “Structure-based design of haloperidol analogues as inhibitors of acetyltransferase Eis from Mycobacterium tuberculosis to overcome kanamycin resistance” (RSC Med Chem, 2021).
Values after ≈ are worked out from the molar mass of the structure shown. Active and inactive are the calls of the source. The rule behind the calls is not given here.

Columns and labels:
[1] = tested on: Mycobacterium tuberculosis; test: Potentiation of kanamycin-induced antibacterial activity against Mycobacterium tuberculosis H37Rv mc2 6230 with Eis C-14T mutation assessed as kanamycin MIC incubated for 1 week by resazurin staining based microdilution method; type: functional; details: time 1 weeks
Outline: (§1)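 Microdilution in 7H9 + 10% OADC, 0.5% glycerol, 0.05% tyloxapol, 0.2% casamino acids, 24 µg/mL pantothenate. […] Culture at 0.5 McFarland diluted 1:100 and added. Incubated one week at 37 °C, then 5 µL of 2.5 mg/mL resazurin added, read after two days. Duplicate.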

[2] = tested on: Mycobacterium tuberculosis; test: Potentiation of kanamycin-induced antibacterial activity against Mycobacterium tuberculosis mc2 6230-K204 with Eis C-14T mutation assessed as kanamycin MIC incubated for 1 week by resazurin staining based microdilution method; type: functional; details: time 1 weeks; outline: as §1
[3] = tested on: Mycobacterium tuberculosis; test: Antibacterial activity against Mycobacterium tuberculosis mc2 6230 with Eis C-14T mutation assessed as inhibition of bacterial growth incubated upto 3 weeks hrs by resazurin dye based double-dilution method; type: functional
Outline: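 Double-dilution broth MIC. Media: M. smegmatis, Mueller-Hinton; M. abscessus, 7H9 + 0.05% Tween80 + 0.4% glycerol; mc²6230, 7H9 + 0.05% tyloxapol, 0.5% glycerol, 10% OADC, 0.2% casamino acids, 24 µg/mL pantothenate; other mycobacteria, 7H9 + 0.05% Tween80, 0.4% glycerol, 10% ADC. Inoculum from agar set to 0.5 McFarland, then diluted 1:100.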

[4] = tested on: Mycobacterium tuberculosis; test: Antibacterial activity against Mycobacterium tuberculosis H37Rv mc2 6230 with Eis C-14T mutation assessed as inhibition of bacterial growth at 100 uM incubated for 1 week by resazurin staining based microdilution method; type: functional, organism-based; details: time 1.0 weeks
[5] = tested on: Mycobacterium tuberculosis; test: Antibacterial activity against Mycobacterium tuberculosis mc2 6230-K204 with Eis C-14T mutation inhibition of bacterial growth at 100 uM incubated for 1 week by resazurin staining based microdilution method; type: functional, organism-based; details: time 1.0 weeks

Compound	MIC [1]	MIC [2]	MIC [3]	inhibition [4]	inhibition [5]
N=C(N)NCCCC(=O)c1ccc(F)cc1	<=1.25 ug ml-1	>10 µg/mL	>64 µM	–	–
O=C(CCCN1CCCCC1)c1ccc(F)cc1 [PRIMAPERONE]	<=1.25 ug ml-1	>10 µg/mL	–	–	–
CC(C)c1ccc(C(=O)CCCN2CCC(O)(c3ccc(Cl)cc3)CC2)cc1	–	–	7.8 µM (≈ 3.12 µg/mL)	–	–
CCc1ccc(C(=O)CCCN2CCC(O)(c3ccc(Cl)cc3)CC2)cc1	–	–	15.6 µM (≈ 6.02 µg/mL)	–	–
O=C(CCCN1CCC(O)CC1)c1ccc(F)cc1	<=1.25 ug ml-1	>10 µg/mL	–	–	–
CC(C)(C)c1ccc(C(=O)CCCN2CCC(O)(c3ccc(Cl)cc3)CC2)cc1	–	–	2 µM (≈ 0.828 µg/mL)	–	–
O=C(CCCN1CC=C(c2ccc(Cl)cc2)CC1)c1ccc(F)cc1	–	–	32 µM (≈ 11.5 µg/mL)	Active	Active
O=C(CCCN1CCC(c2ccc(Cl)cc2)CC1)c1ccc(F)cc1	–	–	64 µM (≈ 23 µg/mL)	Active	Active
O=C(CCCN1CCC(O)(c2ccccc2)CC1)c1ccc(F)cc1	<=1.25 ug ml-1	>10 µg/mL	>64 µM	–	–
Cc1ccc(C(=O)CCCN2CCC(O)(c3ccc(Cl)cc3)CC2)cc1	–	–	31.3 µM (≈ 11.6 µg/mL)	–	–
CC(C)(C)c1ccc(C(=O)CCCN2CCC(O)(c3ccc(Br)cc3)CC2)cc1	–	–	4 µM (≈ 1.83 µg/mL)	–	–
